Key:
BtProRS2 [1] = target: T1, BtProRS2 (Bacillus thuringiensis, UniProt Q6HNZ7); experiment: Aminoacylation after pretreatment of the enzyme with H2O2, DTT, urea or GnHCl; assay type: biochemical
T1 sequence (Q6HNZ7 1-476): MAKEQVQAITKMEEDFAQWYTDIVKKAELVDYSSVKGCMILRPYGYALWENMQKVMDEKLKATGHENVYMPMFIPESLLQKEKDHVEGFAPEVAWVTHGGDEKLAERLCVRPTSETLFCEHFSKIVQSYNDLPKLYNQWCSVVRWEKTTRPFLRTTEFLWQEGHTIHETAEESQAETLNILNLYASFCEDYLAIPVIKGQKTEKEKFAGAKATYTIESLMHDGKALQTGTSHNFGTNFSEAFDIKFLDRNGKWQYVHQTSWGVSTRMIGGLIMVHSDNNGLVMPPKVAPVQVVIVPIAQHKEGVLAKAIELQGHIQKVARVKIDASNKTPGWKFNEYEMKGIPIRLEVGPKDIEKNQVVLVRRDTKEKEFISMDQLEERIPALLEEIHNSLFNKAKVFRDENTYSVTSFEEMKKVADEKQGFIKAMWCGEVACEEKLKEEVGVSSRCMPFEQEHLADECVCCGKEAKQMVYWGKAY
Procedure, shortened: (§1)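 Purified His6-tagged enzymes were expressed in E. coli BL21-CodonPlus(DE3) and purified by Ni-NTA. Enzymes at 1000 nM were pretreated 10 min at 20°C with H2O2 (0–32 mM), DTT (0–80 mM), urea (0–3200 mM) or GnHCl (0–3200 mM). They were then diluted to 100 nM final in buffer with 4 mM ATP, 10 μM transcribed tRNA^Pro and 21.13 μM [3H]-proline, run 10 min at 30°C, with TCA filter counting; three independent experiments.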

BtProRS1 [2] = target: T2, BtProRS1 (Bacillus thuringiensis, UniProt Q6HEZ6); experiment: as above; assay type: biochemical
T2 sequence (Q6HEZ6 1-566): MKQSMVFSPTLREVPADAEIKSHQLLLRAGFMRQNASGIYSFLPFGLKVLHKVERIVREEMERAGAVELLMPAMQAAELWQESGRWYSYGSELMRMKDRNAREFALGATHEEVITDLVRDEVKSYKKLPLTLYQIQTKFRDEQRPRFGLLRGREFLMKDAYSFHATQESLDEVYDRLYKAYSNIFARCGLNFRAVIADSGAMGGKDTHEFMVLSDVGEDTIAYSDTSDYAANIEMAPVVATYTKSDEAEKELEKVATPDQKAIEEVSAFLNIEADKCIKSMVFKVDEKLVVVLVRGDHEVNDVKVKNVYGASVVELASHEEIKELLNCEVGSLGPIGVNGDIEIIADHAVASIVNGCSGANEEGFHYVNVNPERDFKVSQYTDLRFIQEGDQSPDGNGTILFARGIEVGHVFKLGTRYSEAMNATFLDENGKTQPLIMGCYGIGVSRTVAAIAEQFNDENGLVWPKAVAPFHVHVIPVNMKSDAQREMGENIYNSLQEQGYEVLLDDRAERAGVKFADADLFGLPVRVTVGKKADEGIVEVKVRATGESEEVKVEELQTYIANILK
Procedure, shortened: as §1

[3] = system: total cellular extracts of B. thuringiensis; experiment: HF inhibition assay with total cellular extracts; assay type: biochemical, Bacillus thuringiensis; settings: 3 μg of total cellular extracts in 50-μl aminoacylation buffer, 30°C, 10 min
Procedure, shortened: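 B. thuringiensis ATCC 13367 was grown 24 h at 30°C in LB with shaking, PBS-washed, glass-bead lysed on ice in HEPES pH 7.2 buffer with protease inhibitors, and cleared. Extract (3 μg) was incubated with test compound (0.1 nM–10 μM) 10 min at 30°C; [3H]-proline charging of tRNA^Pro was filter-counted. Relative activity curves were fitted using the individual-enzyme curves to give the ProRS1 activity proportion.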

BtProRS1 [4] = target: T2, BtProRS1; experiment: HF inhibition assay; assay type: biochemical
Procedure, shortened: (§2)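 Purified His6-tagged enzyme (100 nM final) was mixed with test compound (0.1 nM–10 μM) in 50 μl aminoacylation buffer. Incubation was 10 min at 30°C, with TCA-filter scintillation counting. Relative activity is rate with inhibitor over rate without, and curves were fitted per enzyme.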

[5] = system: P-type ProRS (such as Pseudomonas aeruginosa ProRS); settings: cited from earlier work
BtProRS2 [6] = target: T1, BtProRS2; experiment: HF inhibition assay; assay type: biochemical
Procedure, shortened: as §2

T. gondii ProRS = settings: cited from earlier work
P. falciparum ProRS = settings: cited from earlier work

| IC50 (BtProRS2 [1]) [mM] | IC50 (BtProRS1 [2]) [mM] | SMILES | IC50 [3] [nM] | IC50 (BtProRS1 [4]) [nM] | less effective against a P-type ProRS than against E-type ProRS [5] [fold] | IC50 (BtProRS2 [6]) [nM] | IC50 for BtProRS2 lower than that for BtProRS1 (BtProRS2 [6]; ratio of IC50 BtProRS1 to BtProRS2) [fold] | IC50 (T. gondii ProRS) [nM] | IC50 (P. falciparum ProRS) [nM] |
| --- | --- | --- | --- | --- | --- | --- | --- | --- | --- |
| > 80 | 27 | O[C@@H](CS)[C@@H](O)CS (racemic) [DTT, Dithiothreitol] |  |  |  |  |  |  |  |
|  |  | O=C(CC1NCCCC1O)Cn1cnc2cc(Br)c(Cl)cc2c1=O (stereo not drawn) [HF, halofuginone] | ~400 | 680 | ~100 | 170 | 4 | 5.41 | 9 |
